Bioassay records from PubChem.
Apaf1 activ = activators of human Apaf-1 apoptosome; O14727; Apaf-1 apoptosome caspase-3 activation, DEVD-Rh110 fluorescence; hits give low values; activity change, negative = activation, % at 20 µM; 330,000 compounds, 0.31% hits; AID 489031;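 active means activity change at or below -40% at 20 µM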
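Schedule: 30 min preincubation, 50 min reaction, room temperature / System: biochemical Apaf-1 apoptosome reconstitution / Medium: 20 mM HEPES pH 7.5 with CHAPS, BSA / Evaluation: Caspase-3 cleavage activity downstream of Apaf-1 activation / Detection: Caspase-3-released Rh110 fluorescence, 540 nm emission, 480 nm excitation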
Rh110 act interf = Rh110 signal interference in Apaf-1 activator counter-screen; fluorescence interference (activity change), % at 20 µM, hits read low; 980 tested, under 10 active; shares compounds with Apaf1 activ; AID 504616; Rh110 fluorescence interference, quenched caspase reaction, Ex480/Em540;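 active means mean activity change at or below -40% when tested at 20 µM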
Apaf-1 act conf2 = confirmation of human Apaf-1 activators. shares compounds with Apaf1 activ. reconstituted apoptosome caspase-3 activity, DEVD-Rh110 fluorescence; hits give low values. activity change, negative = activation, % at 20 µM. 980 compounds, 5% hits. AID 504617;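 active means mean activity change at or below -40%, meaning activation of 40% or more, at 20 µM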
Apaf1 act interf = Apaf-1 activator counter-screen fluorescence artifact; shares compounds with Apaf1 activ; fluorescence interference counterscreen, Apaf-1 activator assay; EC50, µM; 55 tested, under 10 active; call rule not given here
A number is an active result; - = inactive; . = no result shown. These entries were drawn from the full list.

SMILES	Apaf1 activ	Rh110 act interf	Apaf-1 act conf2	others
Nc1cc(N)c(OCC(F)(F)F)cc1OCC(F)(F)F	-	.	.
CN(C)S(=O)(=O)Oc1cccc(C(=O)Nc2ccc(Cl)c(Cl)c2)c1	-40	-	-
CC(=O)Nc1ccc(CN2CCc3c([nH]c4ccccc34)C2C(C)(C)C)cc1 (stereo not drawn)	-55	-	-
CC1=NN(c2ccccc2)C(=O)/C1=C\c1ccc(Oc2ccc([N+](=O)[O-])cc2[N+](=O)[O-])cc1	-	.	.
Cc1[nH]n(-c2ccccc2)c(=O)c1C(=O)c1ccccc1	-	.	.
COc1ccc(OC)c(C2=NOC(C(=O)Nc3ccc4c(c3)OCCO4)C2)c1 (stereo not drawn)	-	.	.
COC1=C(N)C(=O)c2nc(-c3nc(C(=O)O)c(C)c(-c4ccc(OC)c(OC)c4O)c3N)ccc2C1=O	-	.	.
C=C(C)C(=O)Nc1cccc(C2=NOC3(C2)C[C@@H](C(N)=O)N(C(=O)CC(c2ccccc2)c2ccccc2)C3)c1 (stereo partly drawn)	-107.0	-	-
c1csc(Cc2nn3c(-c4ccncc4)nnc3s2)c1	-	.	.
COCCNC(=O)c1c(N)n(CCCn2ccnc2)c2nc3ccccc3nc12	-	.	.
CC1=NN(c2ccc(C(F)(F)F)cn2)C(=O)C1	-	.	.
N#Cc1cc2ccc(N3CCOCC3)cc2cc1C#N	-	.	.
Cc1ccc(-n2nc3ccc(N)cc3n2)cc1C	-	.	.
CCN(CC)CCNC(=O)c1ccc(NC(=O)c2cn(-c3ccc(F)cc3)nc2-c2cccc(OC)c2)cc1	-	.	.
COC1=C(Nc2ccccc2)C(=O)c2ccccc2C1=O	-	.	.
CCN1C(=NCCc2ccc(Br)cc2)N[C@@H](c2ccccc2)[C@H](C(=O)OC)[C@H]1C	-	.	.
OCCN1CCN(CC/C=C2/c3ccccc3Sc3ccc(C(F)(F)F)cc32)CC1	-	.	.
COc1ccc(CCN2C(=O)c3[nH]nc(-c4ccccc4O)c3C2c2cccc(Cl)c2)cc1 (stereo not drawn)	-	.	.
CCOC(=O)C1CCCN(C(=O)c2cccc(S(=O)(=O)N(C)c3c(C)n(C)n(-c4ccccc4)c3=O)c2)C1 (stereo not drawn)	-	.	.
O=C1C=C(Nc2ccc(F)cc2)c2ccccc2C1=O	-	.	.
N#Cc1c(NC(=O)c2ccc(Br)o2)n(-c2ccccc2)c2nc3ccccc3nc12	-	.	.
COc1ccc(C[C@H]2CN3C(=NC[C@@H]3Cc3ccccc3)N2C[C@H](C)NC(=O)CCC2CCCCC2)cc1	-	.	.
C=C(C)Cn1c(NCCOC)nc2c1c(=O)[nH]c(=O)n2C	-40	-	-
C#CCOCCOCCOCCNc1nc(N2CCN(C(=O)CCCCCCCCCCNC(=O)[C@@H](CCSC)n3cc(CCO)nn3)CC2)nc(N2CCN(C(=O)CCCCCCCCCCNC(=O)[C@H]([C@@H](C)CC)n3cc(CCCCCN)nn3)CC2)n1	-	.	.
O=C1C(Cl)=C(NC(=O)c2ccccc2)C(=O)C(Cl)=C1NC(=O)c1ccccc1	-	.	.
SMILES	Apaf1 activ	Rh110 act interf	Apaf-1 act conf2	others
CCOc1cc(/C=C2\C(=O)N(c3ccc(C(N)=O)cc3)N=C2C)ccc1OC(=O)c1cccs1	-	.	.
Cn1c(=O)c2c(nc(CN3CCc4ccccc4C3)n2Cc2cccc(Cl)c2)n(C)c1=O	-	.	.
COC(=O)c1ccccc1-c1ccc(/C=C2\C(=O)N(c3ccccc3)N=C2c2ccccc2)o1	-	.	.	Apaf1 act interf=-
O=C(c1cccc(S(=O)(=O)N2CCN(c3ccc(F)cc3)CC2)c1)N1CCCCCCC1	-	.	.
Cc1ccccc1Oc1ncnc2oc(-c3ccccc3)cc12	-75.5	-	-
CCO/C=C1/C(=O)N(C)C(=O)c2cc(OC)ccc21	-	.	.
COc1ccc(O)c(C(=O)c2cc(C#N)c(=O)n(-c3c(C)n(C)n(-c4ccccc4)c3=O)c2)c1	-40	-	-
CCOc1cc(C(=S)N2CCOCC2)ccc1OS(=O)(=O)c1ccc(OC)cc1	-55	-	-
Cc1[nH]n(-c2ccccc2)c(=O)c1/C=N/Nc1nncc(-c2ccccc2)n1	-	.	.
C=C(C)C(=O)Nc1cccc(C2=NOC3(C2)C[C@@H](C(N)=O)N(C(=O)/C=C/C=C/C)C3)c1 (stereo partly drawn)	-326.2	-	-129.2	Apaf1 act interf=-
O=C(CSc1ncnc2ccccc12)Nc1cccc(S(=O)(=O)N2CCCC2)c1	-43	-	-
Cc1ccc(-n2nc3ccc(N)cc3n2)c(C)c1	-	.	.
Oc1ccc(C[C@@H]2CNCCN2CCC23CC4CC(CC(C4)C2)C3)cc1	-	.	.
O=C(c1ccccc1)N1CCCOC1c1ccccc1 (stereo not drawn)	-67	-	-
O=C(CN1CCc2cc3c(cc2C1)OCCCO3)Nc1cccc([N+](=O)[O-])c1	-	.	.
CCN(CC)S(=O)(=O)c1ccc(N/N=C(\C)c2ccc3c(c2)OCO3)c([N+](=O)[O-])c1	-41	-	-
Cc1ccc(Oc2nsnc2N2CCOCC2)cc1	-105.9	-	-
Cc1cc(C)nc(N/N=C/c2ccc(N3CCOCC3)cc2)n1	-68	-	-
CN(C)c1cccc2c1c(NC(=O)Nc1ccccc1)nn2C	-	.	.
O=C1C(O)=C(O)C(=O)c2ccccc21	-	.	.
Oc1ccc(C=Nc2ccc3ncccc3c2)c(O)c1	-	.	.
CC1=NN(c2ccccc2)C(=O)/C1=C/c1ccc[nH]1	-138	-	-
Cc1ccc(C(C[N+](=O)[O-])c2c(C)[nH]n(-c3ccccc3)c2=O)cc1 (stereo not drawn)	-	.	.
COc1ccc2oc(C)c(C(=O)Cn3ccnc3)c2c1	-246.0	-	-
COc1ccc(C(=O)c2c(C(F)(F)F)oc3c2C(=O)c2ccccc2C3=O)cc1OC	-	.	.
SMILES	Apaf1 activ	Rh110 act interf	Apaf-1 act conf2	others
COc1ccc(C(CNC(=O)c2cccc(NS(=O)(=O)c3ccc(C)c(F)c3)c2)N(C)C)cc1 (stereo not drawn)	-	.	.
Cc1cccc(C(=O)N/C(=C\c2ccco2)C(=O)N2CCCC2)c1	-134	-	-
COc1ccc(-n2nc3c(N4CCC(C(=O)NCc5ccccc5C)CC4)nnc(C)c3c2C)cc1	-	.	.
COc1ccccc1C1Nc2cccc3cccc(c23)N1	-	.	.
CCCCc1nn2c(N)c(/C=C3\C=Nc4ccccc43)c(=O)nc2s1	-458.8	-	-
O=C(Nc1ccccc1C(=O)Nc1cccnc1)c1ccccc1	-166	-	-
CCN(CC)S(=O)(=O)c1cccc(NC(=O)C2SC(=Nc3ccc(C)cc3C)C(C(=O)NCC3CCCO3)=C2N)c1 (stereo not drawn)	-	.	.
O=C1N(c2ccccc2)c2ccccc2C1(Cc1ccncc1)Cc1ccncc1	-	.	.
CC1=NN(c2ccc(C)cc2C)C(=O)C1C(c1ccccc1O)C1C(=O)N(c2ccc(C)cc2C)N=C1C (stereo not drawn)	-	.	.
COc1ccc(N2CCN(C(c3cc(OC)ccc3OC)c3nnnn3Cc3ccco3)CC2)cc1 (stereo not drawn)	-258.1	-	-
CCCCc1cc(=O)oc2cc(OCC(=O)NCCN3CCOCC3)c(Cl)cc12	-	.	.
O=C(O)c1cc([N+](=O)[O-])ccc1NCCc1ccccc1	-97.3	-	-
COc1ccc(S(=O)(=O)N2CCN(c3ccc4nnc(-c5ccc(F)cc5)n4n3)CC2)cc1	-	.	.
CN(C)CC/C=C1\c2ccccc2Sc2ccc(Cl)cc21	-	.	.
O=S(=O)(NCC(c1ccccc1)N1CCNCC1)c1ccc(Cl)cc1 (stereo not drawn)	-	.	.
